The record followed here is ChEMBL document CHEMBL1122798, “Trypanocidal 1,3-arylene diketone bis(guanylhydrazone)s. Structure-activity relationships among substituted and heterocyclic analogues” (1984).

What all share (type): functional
Assay [1] concerns Mus musculus. Description: Compound was tested for Trypanocidal Activity in mice at 60 mg/kg; 0/5.
Assay [2] deals with Mus musculus. Briefly: Compound was tested for Trypanocidal Activity in mice at 40 mg/kg; 0/5.
In assay [3] the test system is Mus musculus. Description: Compound was tested for Trypanocidal Activity in mice at 100 mg/kg; 0/5.
In assay [4] the test system is Mus musculus. Briefly: Compound was tested for Trypanocidal Activity in mice at 150 mg/kg; 0/5.
For assay [5], the system named is Mus musculus. Briefly: Compound was tested for Trypanocidal Activity in mice at 15 mg/kg; 0/10.
In assay [6] the test system is Mus musculus. Description: Compound was tested for Trypanocidal Activity in mice at 10 mg/kg; 11/30.
Assay [7] concerns Mus musculus. Description: Compound was tested for Trypanocidal Activity in mice at 25 mg/kg; 16/20.
Assay [8] relates to Mus musculus. Briefly: Compound was tested for Trypanocidal Activity in mice at 100 mg/kg; 1/5.
Assay [9] deals with Mus musculus. Briefly: Compound was tested for Trypanocidal Activity in mice at 6 mg/kg; 0/20.
In assay [10] the test system is Mus musculus. Briefly: Compound was tested for Trypanocidal Activity in mice at 60 mg/kg; 5/5.
The subject of assay [11] is Mus musculus. Description: Compound was tested for Trypanocidal Activity in mice at 40 mg/kg; 13/15.
Assay [12] is filed under the species Mus musculus. Description: Effective dose against Trypanosoma brucei infection in mice. In a few lines:
(§1)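 Female Swiss-Webster mice (20–25 g) were infected ip with 5×10^4 T. brucei EATRO 110 organisms in fresh mouse blood diluted with minimum essential medium. Groups of 5 or 10 received a single ip dose in normal saline (solution or milled suspension, 20 μL/g) 6 h post-infection. Deaths within 72 h were scored as toxic. Survivors aparasitemic at 28 days (tail-blood wet films, phase contrast) counted as cures. ED50 was computed by Bliss/Litchfield–Wilcoxon, excluding toxic dosages.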

The test system of assay [13] is Mus musculus. Description: Compound was tested for Trypanocidal Activity in mice at 15 mg/kg; 14/25.
Assay [14] deals with Mus musculus. Briefly: Compound was tested for Trypanocidal Activity in mice at 4 mg/kg; 0/10.
In assay [15] the test system is Mus musculus. Briefly: Compound was tested for Trypanocidal Activity in mice at 100 mg/kg; 3/10.
The subject of assay [16] is Mus musculus. Briefly: Compound was tested for Trypanocidal Activity in mice at 40 mg/kg; 12/25.
Assay [17] deals with Mus musculus. Description: Compound was tested for Trypanocidal Activity in mice at 150 mg/kg; 1/5.
The subject of assay [18] is Mus musculus. Briefly: Compound was tested for Trypanocidal Activity in mice at 6 mg/kg; 0/5.
Assay [19] concerns Mus musculus. Briefly: Compound was tested for Trypanocidal Activity in mice at 60 mg/kg; 9/25. In a few lines: as §1
The subject of assay [20] is Mus musculus. Briefly: Compound was tested for Trypanocidal Activity in mice at 25 mg/kg; 1/20.
Assay [21] relates to Mus musculus. Briefly: Compound was tested for Trypanocidal Activity in mice at 10 mg/kg; 0/5.
The test system of assay [22] is Mus musculus. Briefly: Compound was tested for Trypanocidal Activity in mice at 10 mg/kg; 10/10.
For assay [23], the system named is Mus musculus. Briefly: Compound was tested for Trypanocidal Activity in mice at 0.25 mg/kg; 0/30.
Assay [24] concerns Mus musculus. Description: Compound was tested for Trypanocidal Activity in mice at 2.5 mg/kg; 20/20.
The subject of assay [25] is Mus musculus. Briefly: Compound was tested for Trypanocidal Activity in mice at 0.4 mg/kg; 19/35.
In assay [26] the test system is Mus musculus. Briefly: Compound was tested for Trypanocidal Activity in mice at 6 mg/kg; 20/20.
In assay [27] the test system is Mus musculus. Briefly: Compound was tested for Trypanocidal Activity in mice at 4 mg/kg; 9/10.
The subject of assay [28] is Mus musculus. Briefly: Compound was tested for Trypanocidal Activity in mice at 0.6 mg/kg; 20/30.
For assay [29], the system named is Mus musculus. Briefly: Compound was tested for Trypanocidal Activity in mice at 0.15 mg/kg; 0/10.
Assay [30] relates to Mus musculus. Briefly: Compound was tested for Trypanocidal Activity in mice at 25 mg/kg; 4/5.
In assay [31] the test system is Mus musculus. Description: Compound was tested for Trypanocidal Activity in mice at 15 mg/kg; 10/10.
The subject of assay [32] is Mus musculus. Description: Compound was tested for Trypanocidal Activity in mice at 1.5 mg/kg; 10/10.
Assay [33] deals with Mus musculus. Briefly: Compound was tested for Trypanocidal Activity in mice at 1.0 mg/kg; 8/10.
The subject of assay [34] is Mus musculus. Briefly: Compound was tested for Trypanocidal Activity in mice at 25 mg/kg; 0/5.
The subject of assay [35] is Mus musculus. Description: Compound was tested for Trypanocidal Activity in mice at 15 mg/kg; 0/5.

Molecules are shown by their SMILES.

`C/C(=N\NC(=N)N)c1cc(/C(C)=N/NC(=N)N)c(C)nc1C.CS(=O)(=O)O.Cl.Cl`: the Cures/total in the assay with Mus musculus [1], in the assay on Mus musculus [2], in the assay on Mus musculus [3], with Mus musculus [4] and with Mus musculus [5] was 0 in each case.
As for `C/C(=N\NC(=N)N)c1ccc(/C(C)=N/NC(=N)N)s1.CC(C)O.Cl`, the Cures/total with Mus musculus [6] stood at 11; in the assay on Mus musculus [7], 16; in the assay with Mus musculus [8] it was 1; with Mus musculus [9], 0; in the assay with Mus musculus [10], 5; with Mus musculus [11], 13. In addition, the figures for the Cures/total in the assay on Mus musculus [13] and with Mus musculus [14] were 14 and 0, respectively. The median effective dose (ED50) (usually the dose at which the effect has come halfway, by size or by number of responders) in the assay listed under Mus musculus [12] stood at 14 mg/kg.
On to `C/C(=N\NC(=N)N)c1cc(/C(C)=N/NC(=N)N)cc([N+](=O)[O-])c1.Cl`, for which the Cures/total with Mus musculus [15] amounted to 3; in the assay on Mus musculus [16], 12; in the assay with Mus musculus [17], 1; with Mus musculus [18], 0; in the assay on Mus musculus [19], 9; in the assay with Mus musculus [5], 0. The Cures/total worked out at 1 in the assay on Mus musculus [20] and 0 in the assay on Mus musculus [21].
Consider `C/C(=N\NC(=N)N)c1cc(/C(C)=N/NC(=N)N)cc(/C(C)=N/NC(=N)N)c1.Cl`, for which the Cures/total in the assay with Mus musculus [22] is recorded as 10; in the assay with Mus musculus [1] it was 0; in the assay with Mus musculus [23], 0; in the assay with Mus musculus [24], 20; in the assay on Mus musculus [25], 19; in the assay with Mus musculus [2], 0. Also, the Cures/total was determined as 20 with Mus musculus [26]; 9 in the assay on Mus musculus [27]; 20 in the assay on Mus musculus [28]; 0 in the assay on Mus musculus [29]; 4 in the assay on Mus musculus [30]; 10 with Mus musculus [32]. Also, in the assay on Mus musculus [33], the Cures/total is 8. Further, in the assay on Mus musculus [31], the “Mice cured (number)” value is recorded as 10. Further, the median effective dose (ED50) in the assay listed under Mus musculus [12] amounted to 0.47 mg/kg.
In the case of `Br.C/C(=N\NC1=NCCN1)c1cccc(/C(C)=N/NC2=NCCN2)c1`, the Cures/total in the assay on Mus musculus [2], in the assay with Mus musculus [34], in the assay with Mus musculus [35] and in the assay with Mus musculus [21] was 0 throughout.
Consider `C/C(=N\NC(=N)N)c1cccc(/C(C)=N/NC(=N)N)c1[N+](=O)[O-].Cl`, for which the Cures/total in the assay on Mus musculus [2], in the assay on Mus musculus [34] and with Mus musculus [5] was 0 each time.
